We go through seven compounds from ChEMBL document CHEMBL1135702, “Antitumor polycyclic acridines. 8.(1) Synthesis and telomerase-inhibitory activity of methylated pentacyclic acridinium salts” (J Med Chem, 2002).

A short description of assay [1]: Growth inhibition in the NCI 60 cell panel. In kind it is functional. The following applies: Homo sapiens.
In assay [2] the target is Telomerase reverse transcriptase (Homo sapiens, UniProt O14746). The assay can be described thus: Inhibition of telomerase activity using TRAP assay. The method in brief:
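Telomerase came from lysates of exponentially growing A2780 cells (CHAPS buffer, 30 min on ice, 0.1 mM AEBSF), using 40 ng protein. TS primer was extended in TRAP buffer (pH 8.3, 68 mM KCl) with 50 μM dNTPs and [α-³²P]dCTP, compound at various final concentrations, for 20 min at 25 °C. After 85 °C inactivation, the CX primer was added with Taq for 31 PCR cycles. Products were read by phosphoimaging or scintillation counting.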

Assay [3] can be described thus: Selectivity index (GI50/Telomerase IC50).

Chain of Telomerase reverse transcriptase (O14746 whole entry): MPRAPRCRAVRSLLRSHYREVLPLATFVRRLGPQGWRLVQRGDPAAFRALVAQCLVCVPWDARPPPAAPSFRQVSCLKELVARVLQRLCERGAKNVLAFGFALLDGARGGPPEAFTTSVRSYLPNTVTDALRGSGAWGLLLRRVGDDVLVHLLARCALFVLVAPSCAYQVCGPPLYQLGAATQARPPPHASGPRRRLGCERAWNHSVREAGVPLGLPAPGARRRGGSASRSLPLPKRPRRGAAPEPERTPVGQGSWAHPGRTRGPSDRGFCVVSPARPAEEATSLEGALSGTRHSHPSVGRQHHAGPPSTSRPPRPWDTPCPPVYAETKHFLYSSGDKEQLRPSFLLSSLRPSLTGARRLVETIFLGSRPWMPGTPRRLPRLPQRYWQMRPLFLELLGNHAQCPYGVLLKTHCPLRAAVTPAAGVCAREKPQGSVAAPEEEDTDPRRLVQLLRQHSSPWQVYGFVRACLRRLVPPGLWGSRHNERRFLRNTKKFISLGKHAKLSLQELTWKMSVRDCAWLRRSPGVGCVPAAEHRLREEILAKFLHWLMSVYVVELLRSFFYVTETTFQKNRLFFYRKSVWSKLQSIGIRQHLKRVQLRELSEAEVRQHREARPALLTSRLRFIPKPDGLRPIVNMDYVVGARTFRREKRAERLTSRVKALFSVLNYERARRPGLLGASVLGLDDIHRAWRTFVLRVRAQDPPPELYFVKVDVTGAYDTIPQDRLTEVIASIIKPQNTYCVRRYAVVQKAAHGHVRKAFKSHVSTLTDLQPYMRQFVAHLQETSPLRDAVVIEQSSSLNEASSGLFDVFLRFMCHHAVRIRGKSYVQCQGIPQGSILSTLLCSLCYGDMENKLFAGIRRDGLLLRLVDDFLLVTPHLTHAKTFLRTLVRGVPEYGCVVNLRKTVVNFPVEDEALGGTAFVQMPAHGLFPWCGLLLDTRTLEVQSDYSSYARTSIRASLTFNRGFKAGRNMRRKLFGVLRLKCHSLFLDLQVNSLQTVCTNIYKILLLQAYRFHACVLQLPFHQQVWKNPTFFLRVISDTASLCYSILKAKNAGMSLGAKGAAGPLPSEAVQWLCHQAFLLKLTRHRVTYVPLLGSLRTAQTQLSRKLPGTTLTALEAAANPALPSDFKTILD

For the compound `Cc1cc2c3c([n+](C)c4ccccc4c3c1)-c1ccccc1N2C`, the GI50 (commonly the concentration that inhibits growth by half) in assay [1] worked out at 1.29 µM. For the same compound, it took 0.76 µM to reach half-maximal inhibition in assay [2] (IC50). Besides, in assay [3], the SI was found to be 1.7.
On to `Cc1ccc2c(c1)-c1c3c(cc(C)cc3c3cc(C)ccc3[n+]1C)N2C`, for which the GI50 in assay [1] is 0.41 µM. Half-maximal inhibition in assay [2] (IC50) required 0.25 µM. The compound also showed an SI in assay [3] of 1.8.
Regarding `CN1c2ccccc2-c2c3c1cccc3c1ccccc1[n+]2C`, in assay [2], the IC50 (usually the point on the concentration scale where inhibition reaches its midpoint) came to 0.38 µM.
For the compound `Cc1cc2c3c([n+](C)c4ccc(Cl)cc4c3c1)-c1cc(Cl)ccc1N2C`, the GI50 in assay [1] was determined as 4.17 µM. In assay [2], this compound yielded a half-maximal inhibitory concentration (IC50) of 0.25 µM. In assay [3], this compound yielded an SI of 17.
Compound `CCN1c2ccccc2-c2c3c1cc(C)cc3c1ccccc1[n+]2CC` yielded a concentration for 50% growth inhibition (GI50) in assay [1] of 1.1 µM. The compound also showed an IC50 in assay [2] of 2 µM. In assay [3], the SI is 0.5.
For the compound `c1ccc2c(c1)Nc1cccc3cc4[n+](c-2c13)CCC4`, the GI50 in assay [1] was determined as 0.09 µM.
In turn, `Cc1cc2c3c([n+](C)c4ccc(F)cc4c3c1)-c1cc(F)ccc1N2C` gave a GI50 in assay [1] of 13.2 µM. Further, in assay [2], 0.33 µM corresponded to half-maximal inhibition (IC50). Also, the SI in assay [3] came to 40.
